Data: ChEMBL document CHEMBL1123171, “Synthesis of delta 3-1-methylene-1-carbacephems” (1986)
Converted amounts (≈) assume the structure as drawn.

How the values were obtained:
[1] = test system: Sarcina lutea (ATCC 9341); test: In vitro antibacterial activity against Sarcina lutea (ATCC 9341)
[2] = test system: Staphylococcus aureus; test: Compound was tested in vitro for the antibacterial activity against Staphylococcus aureus (ATCC 6538P); type: functional
In short: (§1)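 Agar dilution MIC in diagnostic sensitivity test agar; inoculum 10^5–10^6 cfu/spot applied with a multipoint inoculator. Test compounds were racemic, so reported values are corrected: only one-half of the observed MIC is taken.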

[3] = test system: Bacillus subtilis; test: In vitro antibacterial activity against B. subtilis( NCTC 8236); type: functional
In short: as §1

[4] = test system: Escherichia coli; test: In vitro antibacterial activity against Escherichia coli (ESS); type: functional
In short: as §1

C=C1C2[C@H](NC(=O)C(N)c3ccccc3)C(=O)N2C(C(=O)O)=CC1(C)C (some centres not stated)
MIC [1]: 0.12 µg/mL (≈ 0.338 µM) | MIC [2]: 8 µg/mL (≈ 22.5 µM) | MIC [3]: 1.5 µg/mL (≈ 4.22 µM) | MIC [4]: 5 µg/mL (≈ 14.1 µM)

CC1=C(C(=O)O)N2C(=O)[C@@H](NC(=O)[C@H](N)c3ccccc3)[C@H]2SC1 [CEPHALEXIN ANHYDROUS]
MIC [1]: 0.03 µg/mL (≈ 0.0864 µM) | MIC [2]: 0.3 µg/mL (≈ 0.864 µM) | MIC [3]: 1 µg/mL (≈ 2.88 µM) | MIC [4]: 1 µg/mL (≈ 2.88 µM)

C=C1C2[C@H](NC(=O)COc3ccccc3)C(=O)N2C(C(=O)O)=CC1(C)C (some centres not stated)
MIC [1]: 2 µg/mL (≈ 5.61 µM) | MIC [2]: 4 µg/mL (≈ 11.2 µM) | MIC [3]: 1.5 µg/mL (≈ 4.21 µM) | MIC [4]: 1.5 µg/mL (≈ 4.21 µM)
